High-throughput results from PubChem.
This is a sample that favours compounds with a hit; in the whole collection about 2% have one here.
core dimer inh – inhibitors of HCV core protein dimerization, primary screen, biochemical, TR-FRET, high-throughput; TR-FRET GST/Flag-core106 dimerization, 1536-well; inhibition, % at 5 µM; 0.33% of 300,000 active;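 active = inhibition above the mean of all tested compounds plus 3 SD, set per screening campaign, cut at about 45% in these data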
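Test system: GST/Flag-tagged HCV core106 proteins; Medium: KF-containing HEPES buffer, pH 7.45, DTT, CHAPS, BSA; Times: compound-protein-antibody incubation 4 h at 22.5 °C; Detection: TR-FRET 671 and 617 nm emission; Benchmarks: wells lacking GST-core106 and wells with excess unlabelled core106.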
MLLE-PAM2 inh – inhibitors of PABP1 MLLE–PAM2 peptide binding, primary screen, biochemical, fluorescence polarization, FITC-PAM2, GST-MLLE. inhibition, % at 20 µM. 0.36% of 360,000 active; in the data active = inhibition above about 35%, passing the limit was not always enough
Target sequence (P11940 whole entry, looked up): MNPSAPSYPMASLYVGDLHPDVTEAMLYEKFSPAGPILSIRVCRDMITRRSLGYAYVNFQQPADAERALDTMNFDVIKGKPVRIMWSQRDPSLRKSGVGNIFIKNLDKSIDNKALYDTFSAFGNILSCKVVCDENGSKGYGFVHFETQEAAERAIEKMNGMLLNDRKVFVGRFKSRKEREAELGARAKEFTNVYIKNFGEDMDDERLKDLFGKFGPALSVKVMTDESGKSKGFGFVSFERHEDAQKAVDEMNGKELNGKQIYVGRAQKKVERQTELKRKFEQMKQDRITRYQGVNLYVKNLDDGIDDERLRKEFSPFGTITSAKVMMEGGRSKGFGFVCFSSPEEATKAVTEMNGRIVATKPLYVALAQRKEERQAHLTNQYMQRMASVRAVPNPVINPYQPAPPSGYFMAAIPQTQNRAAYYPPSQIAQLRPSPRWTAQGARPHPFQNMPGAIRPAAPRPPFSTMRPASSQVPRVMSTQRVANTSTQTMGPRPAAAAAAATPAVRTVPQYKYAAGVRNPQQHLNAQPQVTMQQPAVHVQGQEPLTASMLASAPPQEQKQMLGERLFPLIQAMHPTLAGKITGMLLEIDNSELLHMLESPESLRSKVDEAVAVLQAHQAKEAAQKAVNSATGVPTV
DNA FID counter – compounds displacing fluorescent DNA intercalator, primary screen, artefact control for HCV NS3 helicase inhibitor project, biochemical, FID fluorescence. DNA fluorescent intercalator displacement. inhibition, % at 7.9 µM. 0.17% of 290,000 active; in the data active = inhibition above about 37%;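 note: higher means more ethidium bromide displaced from hairpin DNA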
eIF4H FP inh – human eIF4H binding inhibitors, primary screen, translation initiation inhibitor project, biochemical, uHTS, fluorescence polarization. Eukaryotic translation initiation factor 4H (Homo sapiens), Q15056. eIF4H fluorescence polarization binding assay. inhibition, % at 35 µM. 0.94% of 290,000 active;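 note: calls also rest on retests at 20 µM and on dose response follow-up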
PABP polyA inh – PABP poly(A) RNA binding inhibitors, primary screen, biochemical, fluorescence polarization, uHTS; Polyadenylate-binding protein 1 (Homo sapiens), P11940; inhibition, % at 35 µM; 1% of 290,000 active; AID 2014, 2009;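 note: calls also rest on retests at 20 µM and on dose response follow-up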
HCV NS3 hel inh – inhibitors of HCV NS3 helicase, primary screen, biochemical, Cy5 molecular beacon fluorescence | NS3 helicase DNA unwinding | AID 1800, 2009 | Hepatitis C virus NS3 helicase | inhibition, % at 10.9 µM | 0.56% of 290,000 active;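 active = inhibition above the mean of all tested compounds plus 3 SD, set per campaign, cut at about 35% in these data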
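Compound dosing – single dose, 10.9 µM nominal final, DMSO 0.8% final · System – NS3 helicase fragment of HCV · Buffer or medium – MOPS pH 6.5, MgCl2, DTT, Tween20, BSA · Signal – Cy5 beacon fluorescence read at start and 1 h · Also added – annealed dual-labelled DNA beacon duplex, ATP-started · Schedule – 1 h at 25 °C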
Of the large screens only hits and unclear results are named; the others gave an inactive call. Unless noted, the rule behind the calls is not given here.

COc1cccc(C(c2nnnn2CS(=O)(=O)c2ccc(C)cc2)N2CCN(C)CC2)c1OC (stereo unspecified)	DNA FID counter 41
CC1CCCN(C(=O)CN2CCC(c3nc4ccc(Cl)cc4[nH]3)CC2)C1 (stereo unspecified)	eIF4H FP inh 91, PABP polyA inh 68
CC(C)(C)C(=O)C(C(c1ccccc1)N1CCOCC1)N1CCOCC1 (stereo unspecified)	none (no result: core dimer inh, DNA FID counter, eIF4H FP inh, PABP polyA inh, HCV NS3 hel inh)
CCCCn1c(N)c(NCc2ccccc2)c(=O)[nH]c1=O	none
CCCN(CCC)CCCNC(=O)C(NS(=O)(=O)c1ccc2c(c1)CCC(=O)N2)c1ccccc1 (stereo unspecified)	none
COC(=O)C1=NN(C(=O)c2cccc(Br)c2)C(O)(c2ccc(Cl)cc2)C1 (stereo unspecified)	eIF4H FP inh 58.5
CC1CCCN(c2nc3ccccc3nc2C(C#N)S(=O)(=O)c2cccs2)C1 (stereo unspecified)	MLLE-PAM2 inh 50.6
CN1C(=O)SC(Nc2ccccc2C(=O)O)C1=O (stereo unspecified)	MLLE-PAM2 inh 38.4
CCOC(=O)c1sc(NC(=O)C2CC(=O)N(c3ccc(C)cc3)C2)nc1C (stereo unspecified)	none
Cc1ccc(C(=O)N(C)CCOc2ccccc2)cc1S(=O)(=O)N1CCCCC1	none (no result: core dimer inh, DNA FID counter, eIF4H FP inh, PABP polyA inh, HCV NS3 hel inh)
COCCN(C(=O)c1cc(S(=O)(=O)N2CCCCC2)ccc1Cl)c1c(N)n(CC(C)C)c(=O)[nH]c1=O	none (no result: core dimer inh, DNA FID counter, eIF4H FP inh, PABP polyA inh, HCV NS3 hel inh)
O=C(/C=C/c1ccco1)Nc1cccc(NC(=O)/C=C/c2ccco2)n1	core dimer inh 49, eIF4H FP inh inconclusive
CCCCn1c(O)c(/C=C/C=C/C=Nc2ccccc2)sc1=S	core dimer inh 63, eIF4H FP inh 54
Cc1[nH]c(=O)[nH]c(=O)c1/C=C/C(=O)OCC(C)C	eIF4H FP inh inconclusive, PABP polyA inh 61
C=CCN1C(=O)/C(=C2/C(=O)N(CC(=O)O)c3ccccc32)S/C1=N/c1nccs1	eIF4H FP inh 104.9, PABP polyA inh 68.4 (no result: core dimer inh, MLLE-PAM2 inh)
COc1ccc(S(=O)(=O)N2CCOCC2)cc1NC(=O)Cc1ccc2c(c1)OCCO2	none (no result: core dimer inh, DNA FID counter, eIF4H FP inh, PABP polyA inh, HCV NS3 hel inh)
C[N+](C)(C)CCN(Cc1ccc(Cl)cc1)c1ccccn1	PABP polyA inh 77.9
Cc1ccc(OCC(=O)c2ccc(Cl)s2)c([N+](=O)[O-])n1	core dimer inh 56.9
Cc1cccc(N2CSC3=C(C#N)C(c4ccc(C)o4)CC(=O)N3C2)c1 (stereo unspecified)	core dimer inh 84, eIF4H FP inh 98, PABP polyA inh 118 (no result: MLLE-PAM2 inh)
NC(=S)N/N=C/c1ccc(-c2cc(Cl)cc(Cl)c2)o1	none
O=C(Nc1nc(-c2ccncc2)cs1)c1ccco1	eIF4H FP inh 84
O=C(O)c1ccc(NCc2cccc(Br)c2)cc1	eIF4H FP inh active, PABP polyA inh 117.7
CC1CCCC(C)N1C(=O)COC(=O)CSc1ccc([N+](=O)[O-])cc1 (stereo unspecified)	none (no result: core dimer inh, DNA FID counter, eIF4H FP inh, PABP polyA inh, HCV NS3 hel inh)
CCCCn1c(N)c(N(CC)C(=O)CCNC(=O)NC23CC4CC(CC(C4)C2)C3)c(=O)[nH]c1=O	none
CCOc1ccccc1N1Cc2cc(C)c(C)cc2C1	core dimer inh 67
COc1cc(C2Nc3cccc4cccc(c34)N2)cc(OC)c1OC(C)=O	eIF4H FP inh 89, PABP polyA inh 57
O=C(O)c1cccc(Nc2c3ccccc3nc3ccccc23)c1	none
CN(Cc1cccc(F)c1)C(=O)c1ccc(S(=O)(=O)N2CCCCCC2)cc1	none (no result: core dimer inh, DNA FID counter, eIF4H FP inh, PABP polyA inh, HCV NS3 hel inh)
COC(=O)C1C(O)=C(C(C)=Nc2cccc3ccccc23)C(=O)CC1(C)C (stereo unspecified)	eIF4H FP inh inconclusive, PABP polyA inh 30.2
O=C(Cc1ccc(Cl)c(Cl)c1)N1CCOCC1	none
CCC(C)N(C(=O)c1csnn1)C(C(=O)NC1CCCC1)c1ccccc1F (stereo unspecified)	none
S=C(NCCc1ccccc1)N1CCC2CC1c1cc(-c3ccc4c(c3)OCO4)ccc12 (stereo unspecified)	none (no result: core dimer inh, DNA FID counter, eIF4H FP inh, PABP polyA inh, HCV NS3 hel inh)
Cc1nc(-c2ccccc2)sc1-c1ccn[nH]1	eIF4H FP inh inconclusive, PABP polyA inh 63.8
COc1ccc(S(=O)(=O)C(C#N)c2nc3ccccc3nc2N2CCCC(C)C2)cc1 (stereo unspecified)	none
O=C(CSc1nnnn1-c1ccccc1)NC(=O)NCc1ccco1	core dimer inh 60.1
NS(=O)(=O)c1ccc(NC(=S)NC(=O)c2ccc(-c3ccccc3)cc2)cc1	MLLE-PAM2 inh 43
CCCCNC(=O)c1ccc(Cc2cn(C)c3ccccc23)nc1	none (no result: core dimer inh, DNA FID counter, eIF4H FP inh, PABP polyA inh, HCV NS3 hel inh)
CC(C)S(=O)(=O)C1=NSC2=NC(=O)/C(=C\c3ccc(-c4ccccc4)o3)C(=N)N21	eIF4H FP inh inconclusive
C[C@@H]1CCCCO[C@H](CN(C)C(=O)Nc2ccccc2)[C@@H](C)CN([C@H](C)CO)C(=O)c2cc(NS(=O)(=O)c3cn(C)cn3)ccc2O1	none (no result: core dimer inh, DNA FID counter, eIF4H FP inh, PABP polyA inh, HCV NS3 hel inh)
COCCN(C(=O)CNC(=O)c1ccco1)C(C(=O)NC1CCCC1)c1ccccc1 (stereo unspecified)	none
CC(=O)Nc1ccc(NC(=O)c2ccc(-c3ccc([N+](=O)[O-])cc3)o2)cc1	eIF4H FP inh 53
COc1c(O)cccc1[C@H](O)C1CCN(CCc2ccc(F)cc2)CC1	MLLE-PAM2 inh 77 (no result: DNA FID counter, eIF4H FP inh, PABP polyA inh, HCV NS3 hel inh)
O=C(CSc1ccccc1C(=O)O)NC1CCCCCC1	MLLE-PAM2 inh 79.3
O=C1NN(c2cccc(Br)c2)C(=O)/C1=C\c1ccc(O)cc1	none
Cc1cc(N2Cc3ccccc3C2)ccc1C=O	core dimer inh 47.8
O=C(O)c1ccc(N=Nc2c(O)ccc3ncccc23)cc1	eIF4H FP inh 90, PABP polyA inh 45
CC1=C(C(=O)N(C)C)CC(CC(=O)NC(c2ccccc2)c2ccccc2)C(=O)N1CCCN1CCCC1=O (stereo unspecified)	none (no result: core dimer inh, DNA FID counter, eIF4H FP inh, PABP polyA inh, HCV NS3 hel inh)
CCCN1CCc2c(sc(NC(=O)c3ccc(S(=O)(=O)N(C)c4ccccc4)cc3)c2C(N)=O)C1	none
Cc1c2ccccc2cc[n+]1CCCS(=O)(=O)[O-]	none
O=C(Nc1ccc(C2=NCCN2)cc1)c1ccc(C(=O)Nc2ccc(C3=NCCN3)cc2)c(Cl)c1	DNA FID counter 37
O=C(O)c1ccc(NS(=O)(=O)c2ccc3c(c2)C2C=CCC2C(c2ccccc2F)N3)cc1 (stereo unspecified)	PABP polyA inh 81.4 (no result: core dimer inh)
COc1ccccc1OCC(=O)Nn1c(=S)[nH]c2ncccc2c1=O	MLLE-PAM2 inh 43.7
COCCOC(=O)C(C#N)c1nc2ccccc2nc1N1CCN(Cc2ccccc2)CC1 (stereo unspecified)	none
Cc1ccc(/C=C2\SC(=O)N(CCNC(=O)C3CSC4(C)CCC(=O)N34)C2=O)cc1 (stereo unspecified)	none (no result: DNA FID counter, eIF4H FP inh, PABP polyA inh, HCV NS3 hel inh)
O=C1S/C(=C/c2ccc(N3CCOCC3)o2)C(=O)N1Cc1ccc(F)cc1	none
O=C(CCCSc1nc2ccccc2c(=O)[nH]1)c1ccc(F)cc1	eIF4H FP inh 84
O=C(COc1ccccc1[N+](=O)[O-])N(Cc1cccc(Br)c1)C1CCS(=O)(=O)C1 (stereo unspecified)	none
